The values below come from ChEMBL document CHEMBL1148767, “Synthesis and biological evaluation of the mitochondrial complex 1 inhibitor 2-[4-(4-fluorobutyl)benzylsulfanyl]-3-methylchromene-4-one as a potential cardiac positron emission tomography tracer” (J Med Chem, 2007).

Data set [1] in a line: Inhibition of bovine mitochondrial MC1. More on the design: species or system Bos taurus. A digest of the protocol:
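Submitochondrial particles were sonicated from bovine heart mitochondria, final 45 µg/mL. Medium was 50 mM K2HPO4 pH 7.4, 0.4 µM antimycin A and 2 mM KCN. Inhibitor preincubated 4 min at varying concentrations. Reaction started with 100 µM decyl ubiquinone and 50 µM NADH at 37 °C. NADH oxidation read at 340 nm for 120 s. IC50 is 50% inhibition, referenced to a concurrent rotenone standard.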

The test system of data set [2] is Heart. Put plainly: Biodistribution in Sprague-Dawley rat heart at 15 uCi, iv after 120 mins. It is filed as ADME, organism-based. As to conditions: in vivo, 2 h. A digest of the protocol: (§1)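 Male SD rats (300-400 g) anesthetized with sodium pentobarbital (50 mg/kg ip), left femoral vein cannulated. About 15 µCi of 18F tracer (specific activity 750-2000 Ci/mmol) in 0.3 mL 10% ethanol saline given iv. Sacrificed in CO2 at 30 or 120 min (n = 5 per time point). Tissues weighed, gamma-counted, decay-corrected, and expressed as %ID/g ± SD.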

For data set [3], the system named is Blood. Kind of data set: Biodistribution in Sprague-Dawley rat blood at 15 uCi, iv after 120 mins. It is filed as ADME, organism-based. As to conditions: in vivo, 2 h. The procedure, abridged: as §1
The subject of data set [4] is Lung. Kind of data set: Biodistribution in Sprague-Dawley rat lung at 15 uCi, iv after 30 mins. As to conditions: in vivo, 0.5 h. It is filed as ADME, organism-based. A digest of the protocol: as §1
In data set [5] the test system is Liver. Put plainly: Biodistribution in Sprague-Dawley rat liver at 15 uCi, iv after 30 mins. It is filed as ADME, organism-based. As to conditions: in vivo, 0.5 h. A digest of the protocol: as §1
Data set [6] relates to Femur. Put plainly: Biodistribution in Sprague-Dawley rat femur at 15 uCi, iv after 120 mins. It is filed as ADME, organism-based. As to conditions: in vivo, 2 h. A digest of the protocol: as §1
In data set [7] the test system is Muscle tissue. Kind of data set: Biodistribution in Sprague-Dawley rat muscle at 15 uCi, iv after 30 mins. It is filed as ADME, organism-based. As to conditions: in vivo, 0.5 h. The procedure, abridged: as §1
The subject of data set [8] is Kidney. Kind of data set: Biodistribution in Sprague-Dawley rat kidney at 15 uCi, iv after 30 mins. It is filed as ADME, organism-based. As to conditions: in vivo, 0.5 h. The procedure, abridged:
as §1

Data set [9] concerns Spleen. Kind of data set: Biodistribution in Sprague-Dawley rat spleen at 15 uCi, iv after 120 mins. It is filed as ADME, organism-based. As to conditions: in vivo, 2 h. The procedure, abridged:
as §1

In data set [10] the test system is Kidney. Kind of data set: Biodistribution in Sprague-Dawley rat kidney at 15 uCi, iv after 120 mins. It is filed as ADME, organism-based. As to conditions: in vivo, 2 h. A digest of the protocol: as §1
In data set [11] the test system is Lung. Put plainly: Biodistribution in Sprague-Dawley rat lung at 15 uCi, iv after 120 mins. It is filed as ADME, organism-based. As to conditions: in vivo, 2 h. A digest of the protocol:
as §1

Data set [12] relates to Spleen. Kind of data set: Biodistribution in Sprague-Dawley rat spleen at 15 uCi, iv after 30 mins. It is filed as ADME, organism-based. As to conditions: in vivo, 0.5 h. A digest of the protocol:
as §1

Data set [13] has as its system Femur. Kind of data set: Biodistribution in Sprague-Dawley rat femur at 15 uCi, iv after 30 mins. As to conditions: in vivo, 0.5 h. It is filed as ADME, organism-based. The procedure, abridged:
as §1

Data set [14] deals with Muscle tissue. Put plainly: Biodistribution in Sprague-Dawley rat muscle at 15 uCi, iv after 120 mins. It is filed as ADME, organism-based. As to conditions: in vivo, 2 h. A digest of the protocol:
as §1

For data set [15], the system named is Blood. Kind of data set: Biodistribution in Sprague-Dawley rat blood at 15 uCi, iv after 30 mins. As to conditions: in vivo, 0.5 h. It is filed as ADME, organism-based. The procedure, abridged: as §1
Data set [16] concerns Brain. Kind of data set: Biodistribution in Sprague-Dawley rat brain at 15 uCi, iv after 120 mins. It is filed as ADME, organism-based. As to conditions: in vivo, 2 h. A digest of the protocol: as §1
For data set [17], the system named is Brain. Put plainly: Biodistribution in Sprague-Dawley rat brain at 15 uCi, iv after 30 mins. It is filed as ADME, organism-based. As to conditions: in vivo, 0.5 h. A digest of the protocol:
as §1

Data set [18] deals with Heart. Kind of data set: Biodistribution in Sprague-Dawley rat heart at 15 uCi, iv after 30 mins. It is filed as ADME, organism-based. As to conditions: in vivo, 0.5 h. A digest of the protocol:
as §1

Data set [19] has as its system Liver. Kind of data set: Biodistribution in Sprague-Dawley rat liver at 15 uCi, iv after 120 mins. It is filed as ADME, organism-based. As to conditions: in vivo, 2 h. A digest of the protocol:
as §1

Broadly, the IC50 is the point on the concentration scale where inhibition reaches its midpoint. Low values mean inhibition by little substance, high ones a need for much substance. In turn, `CCCCc1ccc(COc2oc3ccccc3c(=O)c2C)cc1` came in with an IC50 in [1] of 60 nM.

`CCCCc1ccc(CNc2oc3ccccc3c(=O)c2C)cc1`: half-maximal inhibition in data set [1] (IC50) required 57 nM.

Molecule `Cc1c(SCc2ccc(CCCCF)cc2)oc2ccccc2c1=O` yielded an IC50 in data set [1] of 9 nM. Against the preceding molecule, the IC50 is about 6.3-fold lower.

The molecule `Cc1c(OCc2ccc(CCCCF)cc2)oc2ccccc2c1=O` gave an IC50 in data set [1] of 33 nM.

As for `Cc1c(NCc2ccc(CCCCF)cc2)oc2ccccc2c1=O`, the IC50 in [1] is 133 nM.

Take `Cc1c(SCc2ccc(CCCCOCCF)cc2)oc2ccccc2c1=O`: the IC50 in [1] worked out at 197 nM.

Molecule `Cc1c(SCc2ccc(COCCF)cc2)oc2ccccc2c1=O` came in with an IC50 in [1] of 15 nM. Against the preceding molecule, the IC50 is about 13-fold lower.

For the molecule `Cc1c(SCc2ccc(CCCC[18F])cc2)oc2ccccc2c1=O`, the Drug uptake in the data set on Heart [2] is 1.52 % ID/g; with Blood [3], 0.06 % ID/g; in the data set on Lung [4], 0.32 % ID/g; in the data set on Liver [5] it was 2 % ID/g; with Femur [6] it was 0.74 % ID/g; in the data set with Muscle tissue [7], 0.06 % ID/g. Further, the Drug uptake with Kidney [8] is 1.93 % ID/g; in the data set on Spleen [9] it was 0.09 % ID/g; in the data set on Kidney [10], 0.59 % ID/g; in the data set with Lung [11] it was 0.12 % ID/g; in the data set with Spleen [12], 0.41 % ID/g; with Femur [13] it was 0.36 % ID/g. Besides, the Drug uptake is on record as 0.09 % ID/g with Muscle tissue [14]; 0.11 % ID/g in the data set with Blood [15]; 0.17 % ID/g with Brain [16]; 0.26 % ID/g with Brain [17]; 2.24 % ID/g in the data set on Heart [18]; 0.6 % ID/g with Liver [19].

In turn, `Cc1c(SCc2ccc(C(C)(C)C)cc2)oc2ccccc2c1=O` gave a half-maximal inhibitory concentration (IC50) in [1] of 52 nM. That is a double-digit nanomolar value.

`Cc1c(SCc2ccc(OCC(C)F)cc2)oc2ccccc2c1=O` (stereo unspecified) came in with an IC50 in [1] of 16 nM.

In data set [1], `CCCCc1ccc(CSc2oc3ccccc3c(=O)c2C)cc1` came in with an IC50 of 52 nM.

`CC(C)(C)c1ccc(CCOc2ncnc3ccccc23)cc1` [FENAZAQUIN] returned an IC50 in data set [1] of 90 nM. Against the preceding molecule, the IC50 is about 1.7-fold higher.

The molecule `CC(C)(C)c1ccc(CSc2cnn(C(C)(C)C)c(=O)c2Cl)cc1` [PYRIDABEN] came in with an IC50 in data set [1] of 8 nM. Against the preceding molecule, the IC50 is about 11-fold lower.

Regarding `C=C(C)[C@H]1Cc2c(ccc3c2O[C@@H]2COc4cc(OC)c(OC)cc4[C@@H]2C3=O)O1` [ROTENONE], the IC50 in data set [1] turned out to be 16 nM. Against the preceding molecule, the IC50 is about 2-fold higher.
